Laboratory results published in paper PMC2939729 (Cancer cell, 2010).

Legend:
DCAMKL1 = molecular target: T1, DCAMKL1 (Homo sapiens, UniProt O15075); test: in vitro ATP-site competition binding assay, panel of 402 kinases; conditions: 10 μM inhibitor
T1 sequence (O15075 1-740): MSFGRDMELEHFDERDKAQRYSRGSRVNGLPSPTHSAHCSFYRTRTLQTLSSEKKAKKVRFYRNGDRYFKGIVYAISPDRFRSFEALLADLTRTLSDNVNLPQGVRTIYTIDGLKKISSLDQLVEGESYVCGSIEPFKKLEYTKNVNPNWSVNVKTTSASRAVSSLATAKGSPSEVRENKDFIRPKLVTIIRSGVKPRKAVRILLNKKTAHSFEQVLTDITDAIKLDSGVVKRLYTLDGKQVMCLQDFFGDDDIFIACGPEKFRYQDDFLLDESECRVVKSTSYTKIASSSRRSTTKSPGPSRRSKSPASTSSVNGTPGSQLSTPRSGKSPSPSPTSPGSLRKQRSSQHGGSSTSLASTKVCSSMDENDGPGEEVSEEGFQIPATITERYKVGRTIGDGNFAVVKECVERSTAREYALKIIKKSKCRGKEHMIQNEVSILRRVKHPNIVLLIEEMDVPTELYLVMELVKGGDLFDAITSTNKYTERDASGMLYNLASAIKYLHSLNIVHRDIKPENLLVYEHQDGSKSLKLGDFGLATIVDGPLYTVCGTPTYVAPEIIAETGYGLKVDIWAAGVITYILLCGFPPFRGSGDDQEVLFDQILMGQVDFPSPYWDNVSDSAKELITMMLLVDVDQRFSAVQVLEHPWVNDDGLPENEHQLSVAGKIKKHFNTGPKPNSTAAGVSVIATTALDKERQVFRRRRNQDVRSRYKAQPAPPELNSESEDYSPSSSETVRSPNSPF

MEK5 = molecular target: T2, MEK5 (Homo sapiens, UniProt Q13163); test: KiNativ profiling in HeLa cell lysates; assay type: binding; conditions: at up to 50 μM
T2 sequence (Q13163 1-448): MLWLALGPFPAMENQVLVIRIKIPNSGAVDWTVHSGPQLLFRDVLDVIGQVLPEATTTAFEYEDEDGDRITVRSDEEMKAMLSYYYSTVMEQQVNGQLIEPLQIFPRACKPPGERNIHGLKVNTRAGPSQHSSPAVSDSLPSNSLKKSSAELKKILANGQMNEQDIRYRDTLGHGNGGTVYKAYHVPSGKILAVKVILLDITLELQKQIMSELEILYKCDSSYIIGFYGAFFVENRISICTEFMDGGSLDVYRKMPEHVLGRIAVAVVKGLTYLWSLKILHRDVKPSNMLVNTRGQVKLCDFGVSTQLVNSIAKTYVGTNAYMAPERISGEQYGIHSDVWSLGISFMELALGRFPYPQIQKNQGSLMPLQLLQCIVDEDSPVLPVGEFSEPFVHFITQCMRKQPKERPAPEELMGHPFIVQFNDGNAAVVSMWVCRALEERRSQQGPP
Summary of the method: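 HeLa lysates (5 mg/mL total protein) were preincubated 15 min with test compound at 50, 10, 2, 0.8 or 0 μM. ATP or ADP acylphosphate probe was then added (5 μM final) for 10 min, and the reaction was stopped with urea and processed for MS. Each kinase signal came from up to four fragment ions of its peptide-probe conjugate. % inhibition was taken against untreated lysate, with duplicate reactions.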

TNK1 = molecular target: T3, TNK1 (Homo sapiens, UniProt Q13470); test: Inhibitory effect on TNK1 in vitro and in vivo
T3 sequence (Q13470 1-666): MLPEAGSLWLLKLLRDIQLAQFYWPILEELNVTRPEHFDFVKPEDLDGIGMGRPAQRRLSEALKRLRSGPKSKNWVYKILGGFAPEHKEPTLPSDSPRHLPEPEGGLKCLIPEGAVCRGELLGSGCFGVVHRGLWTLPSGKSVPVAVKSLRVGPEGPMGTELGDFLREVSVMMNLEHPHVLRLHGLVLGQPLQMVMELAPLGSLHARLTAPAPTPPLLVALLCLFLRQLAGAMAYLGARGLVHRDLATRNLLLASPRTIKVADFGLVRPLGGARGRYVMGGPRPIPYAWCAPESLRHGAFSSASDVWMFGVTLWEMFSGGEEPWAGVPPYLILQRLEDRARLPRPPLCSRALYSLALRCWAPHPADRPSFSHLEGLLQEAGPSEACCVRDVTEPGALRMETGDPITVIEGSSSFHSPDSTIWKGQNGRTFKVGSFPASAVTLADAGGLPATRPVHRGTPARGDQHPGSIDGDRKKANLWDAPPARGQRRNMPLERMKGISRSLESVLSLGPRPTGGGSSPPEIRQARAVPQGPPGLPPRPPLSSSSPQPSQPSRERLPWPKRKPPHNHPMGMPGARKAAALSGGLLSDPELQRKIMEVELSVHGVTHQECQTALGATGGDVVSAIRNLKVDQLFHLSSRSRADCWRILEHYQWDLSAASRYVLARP

BMK1 = BMK1 (Homo sapiens, UniProt Q13164); test: EGF-induced BMK1 activation in HeLa cells; assay type: cell-based; conditions: 1 μM compound for one hour, EGF 17 min
p21 expression = p21 expression in MEF cells, western blot; assay type: cell-based; conditions: 5 μM, 16 hours
Summary of the method: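 Pml+/+ and Pml−/− MEFs were treated with or without test compound (5 μM) for 16 hr. Lysates were western-blotted with anti-p21 antibody. p21 was quantified by densitometry, normalised to GAPDH, and expressed relative to untreated Pml+/+ cells (set to 1). n = 5; Student's t test.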

[1] = test system: basic fibroblast growth factor (bFGF) induced angiogenesis; test: bFGF-induced angiogenesis in Matrigel plugs; assay type: in vivo; conditions: mice, Matrigel with 400 ng/mL bFGF, treated for 6 days
Summary of the method: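 Mice were implanted with Matrigel containing 400 ng/mL bFGF and treated with test compound or vehicle for 6 days, starting the next day. Plugs were harvested, sectioned and stained with Masson's trichrome (6 mice, 9 slices), and plug hemoglobin content was measured. Student's t test was used.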

[2] = mouse, in vivo, ip, 50 mg/kg
[3] = Tolerability experiments in mice, 14 days

Chain of BMK1 (Q13164 whole entry): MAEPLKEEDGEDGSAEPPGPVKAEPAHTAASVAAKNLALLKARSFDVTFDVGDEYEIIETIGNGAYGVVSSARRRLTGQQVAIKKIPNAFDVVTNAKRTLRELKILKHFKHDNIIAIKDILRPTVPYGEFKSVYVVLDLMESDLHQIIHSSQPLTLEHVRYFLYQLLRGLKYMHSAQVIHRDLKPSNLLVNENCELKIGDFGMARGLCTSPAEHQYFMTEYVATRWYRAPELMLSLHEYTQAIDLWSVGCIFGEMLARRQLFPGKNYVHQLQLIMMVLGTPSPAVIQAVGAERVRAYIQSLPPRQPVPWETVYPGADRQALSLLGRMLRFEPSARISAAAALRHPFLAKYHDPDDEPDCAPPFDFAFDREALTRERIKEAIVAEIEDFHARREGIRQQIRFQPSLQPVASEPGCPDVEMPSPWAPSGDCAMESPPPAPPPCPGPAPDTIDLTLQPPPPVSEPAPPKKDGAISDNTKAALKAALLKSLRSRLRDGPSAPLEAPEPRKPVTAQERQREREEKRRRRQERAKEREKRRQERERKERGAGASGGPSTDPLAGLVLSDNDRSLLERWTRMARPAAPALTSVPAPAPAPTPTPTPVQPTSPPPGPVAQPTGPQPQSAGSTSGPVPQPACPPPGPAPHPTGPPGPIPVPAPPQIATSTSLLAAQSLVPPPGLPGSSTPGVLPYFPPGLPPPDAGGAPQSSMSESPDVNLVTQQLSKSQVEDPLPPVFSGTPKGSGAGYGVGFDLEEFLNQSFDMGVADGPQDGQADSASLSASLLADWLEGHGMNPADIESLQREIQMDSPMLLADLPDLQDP

## CCOc1cc(N2CCC(O)CC2)ccc1Nc1ncc2c(n1)N(C)c1ccccc1C(=O)N2C [XMD8-92]
DCAMKL1
  displacement by XMD8-92: greater than 90%
MEK5
  inhibition of MEK5: not significantly inhibited
TNK1
  inhibitory effect on TNK1: no significant inhibitory effect
BMK1
  Growth factor-induced activation of cellular BMK1: effectively blocked
p21 expression; Pml+/+ MEF cells
  p21 expression: significantly induced
p21 expression; Pml-/- MEF cells
  induction of p21 in PML null cells: substantially reduced
[1]
  bFGF induced angiogenesis in Matrigel plugs: significantly inhibits
[2]
  tolerability: well tolerated
[3]; XMD8-92-treated mice
  vasculature instability: No vasculature instability
[3]; mice, IP dosing of 50 mg/kg, maintained throughout the 14 days
  plasma concentrations of drug: approximately 10 μM
